According to ChEMBL document CHEMBL3272077, “11,12-Secoprostaglandins. 2. N-acyl-N-alkyl-7-aminoheptanoic acids” (1977):

Columns and labels:
Mus musculus [1] = species: Mus musculus; assay: Stimulation of prostanoid receptor-mediated cAMP accumulation in Charles River CD-1 mouse ovary at 10 ug/ml after 30 mins relative to control; format: tissue-based; conditions: Female gonad
How it was run: (§1)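 Mouse ovaries incubated 1 h at 37 °C with shaking to build an intracellular ATP-14C pool. Then 0.2 ml 0.05 M theophylline in 0.15 M NaCl and test compound in Me2SO were added, followed by 30 min at 37 °C. Stopped with 10% trichloroacetic acid and homogenized. cAMP-14C was isolated from the supernatant ending with paper chromatography. Result is fold increase, treated over untreated ovaries.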

Mus musculus [2] = species: Mus musculus; assay: Stimulation of prostanoid receptor-mediated cAMP accumulation in Charles River CD-1 mouse ovary at 1 ug/ml after 30 mins relative to control; format: tissue-based; conditions: Female gonad; how it was run: as §1
Mus musculus [3] = species: Mus musculus; assay: Stimulation of prostanoid receptor-mediated cAMP accumulation in Charles River CD-1 mouse ovary at 25 ug/ml after 30 mins relative to control; format: tissue-based; conditions: Female gonad; how it was run: as §1
Mus musculus [4] = species: Mus musculus; assay: Stimulation of prostanoid receptor-mediated cAMP accumulation in Charles River CD-1 mouse ovary at 100 ug/ml after 30 mins relative to control; format: tissue-based; conditions: Female gonad; how it was run: as §1
Mus musculus [5] = species: Mus musculus; assay: Stimulation of prostanoid receptor-mediated cAMP accumulation in Charles River CD-1 mouse ovary at 0.1 ug/ml after 30 mins relative to control; format: tissue-based; conditions: Female gonad; how it was run: as §1
Mus musculus [6] = species: Mus musculus; assay: Stimulation of prostanoid receptor-mediated cAMP accumulation in Charles River CD-1 mouse ovary at 0.05 ug/ml after 30 mins relative to control; format: tissue-based; conditions: Female gonad; how it was run: as §1
Canis familiaris = assay: Increase in renal blood flow in anesthetized dog at 0.25 mg/kg/min infused into thoracic aorta (reference value: 188 ml/min); format: functional, Canis lupus familiaris

Structure (SMILES)	fold change (FC) (Mus musculus [1])	fold change (FC) (Mus musculus [2])	fold change (FC) (Mus musculus [3])	fold change (FC) (Mus musculus [4])	fold change (FC) (Mus musculus [5])	fold change (FC) (Mus musculus [6])	Activity (Canis familiaris)
CCCCC[C@H](O)CC[C@H]1CCC(=O)[C@@H]1CCCCCCC(=O)O	25	10	26				
CCCCCCCCC(C)N(CCCCCCC(=O)O)C(N)=O (stereo not drawn)	9		16	17			
CCCCC[C@H](O)/C=C/[C@H]1[C@H](O)CC(=O)[C@@H]1CCCCCCC(=O)O		54			25	29	
CCCCCCCCC(c1ccccc1)N(CCCCCCC(=O)O)C(C)=O (stereo not drawn)			1	1			
CCCCCC(C)(O)CCCN(CCCCCCC(=O)O)C(N)=O (stereo not drawn)	3		8	22			
CCCCCC(O)CCCN(CCCCCCC(=O)O)C(C)=O (stereo not drawn)	10		17	17			
CCCCCCCCC(C)N(CCCCCCC(=O)O)C(C)=O (stereo not drawn)			3	4			
CCCCCC(O)CCCC(CCCCCCC(=O)O)C(C)=O (stereo not drawn)	11	2	14	23			
CCCCCC(O)CCCN(CCCCCCC(=O)[O-])C(N)=O.[Na+] (stereo not drawn)	23	2	43	40			258 mL/min
C=CC(=O)N(CCCCCCCCC)CCCCCCC(=O)O	2		7	11			
CCCCCC(O)CCCN(CCCCCCC(=O)O)C(N)=S (stereo not drawn)	4		16	26			
CCCCCC(O)/C=C/CN(CCCCCCC(=O)O)C(N)=O (stereo not drawn)	14		19	26			
CCCCCCCCCN(CCCCCCC(=O)O)C(N)=O	15		16	25			
CCCCCC(O)CCCN(C#N)CCCCCCC(=O)O (stereo not drawn)	4		18	31			
